HNF4A DNA FP = change in binding of human HNF4 alpha to DNA; 360,000 compounds, 0.3% hits; HNF4a-FITC DNA binding, fluorescence polarization, 1 h; activity change, % at 10 µM; P41235; in the data active = activity change above about 30%, passing the limit was not always enough
Target sequence (P41235 whole entry, looked up): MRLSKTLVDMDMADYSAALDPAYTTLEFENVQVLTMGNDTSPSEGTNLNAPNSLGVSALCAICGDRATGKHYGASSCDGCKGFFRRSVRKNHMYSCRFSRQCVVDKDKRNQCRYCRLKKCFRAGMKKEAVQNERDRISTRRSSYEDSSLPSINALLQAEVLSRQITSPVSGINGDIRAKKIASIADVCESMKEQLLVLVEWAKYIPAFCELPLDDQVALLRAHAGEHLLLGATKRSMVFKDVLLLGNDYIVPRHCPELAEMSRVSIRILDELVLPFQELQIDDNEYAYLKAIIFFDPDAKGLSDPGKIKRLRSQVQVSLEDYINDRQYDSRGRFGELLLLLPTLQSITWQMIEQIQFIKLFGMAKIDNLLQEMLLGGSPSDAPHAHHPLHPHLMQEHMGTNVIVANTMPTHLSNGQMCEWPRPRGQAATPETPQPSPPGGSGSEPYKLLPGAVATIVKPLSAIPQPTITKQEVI
CSN inh = CSN deneddylation inhibition. Q92905. Purified CSN, SCF-Nedd8-OG deneddylation, fluorescence polarization. inhibition, % at 12.5 µM. 360,000 compounds, 0.38% hits. AID 651999;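 active = pattern-corrected inhibition above about 35%, with an unprinted fluorescence ratio check between 0.5 and 1.5, limit read from the data, passing the limit was not always enough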
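Assay system: purified human Csn5 enzyme expressed in HEK293T cells; Input: 0.24 nM Csn5 enzyme, final concentration; Reagent: 10 nM SCFSkp2-Nedd8OG; Compound dosing: 12.5 µM single point; Times: reaction 90 min, room temperature; Technique: fluorescence polarization readout.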
Myeloid diff 2 = compounds promoting myeloid differentiation; ER-HoxA9 myeloid progenitors, lysozyme-GFP differentiation, flow cytometry; calls only at 10 µM; AID 624256; 360,000 compounds, 1% hits;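 active = normalized GFP-positive differentiation at or above the plate's own cutoff, the solvent-only control mean plus 3 SD; inconclusive = no clear call, values can overlap the other calls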;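 note: cells exposed to compound for four days before flow analysis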
Granule exo inh = lytic granule exocytosis inhibition; 360,000 compounds, 0.66% hits; inhibition, % at 10 µM; TALL-104 LAMP-1 surface exposure, flow cytometry; cells stimulated with thapsigargin and PMA;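 active = inhibition above about 55%, limit read from the data; inconclusive = no clear call, values can overlap the other calls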
A number is an active result; n = inactive; u = inconclusive; x = no result given; + = active, no number. An excerpt weighted towards active compounds, which were near 2.2% of everything screened.

SMILES | HNF4A DNA FP | CSN inh | Myeloid diff 2 | Granule exo inh
Cc1ccc(C(=O)N2CCN(S(=O)(=O)c3ccccc3)CC2)cc1 | n | n | n | n
Cc1cc(Nc2cccc(Br)c2)c2ccccc2n1 | n | n | n | n
CCc1nc2ccccc2c(C(=O)OCC(=O)N(CCOC)c2c(N)n(Cc3ccccc3)c(=O)[nH]c2=O)c1C | n | + | n | n
O=C(Nc1ccc(Cl)c(S(=O)(=O)N2CCOCC2)c1)c1ccc(OCC2CCCO2)cc1 (centres undefined) | n | n | n | 94
COc1ccc(C)cc1Nc1nc(-c2c[nH]c3ccccc23)cs1 | n | n | + | n
S=C1CSc2ccccc2N1 | n | n | n | n
COc1ccc(NC(=O)CSc2ccc3nnc(-c4ccccn4)n3n2)c(OC)c1 | n | n | n | n
S=C(NCc1ccccc1)NC1CCCCC1 | n | n | + | n
CCOc1ccc(C(=O)C[n+]2ccccc2C)cc1 | n | n | n | n
CCN(Cc1ccccc1)c1ccc(/C=C(\C#N)c2ccccn2)cc1 | n | n | n | n
Cc1cc(CNC(=O)Cn2nc(C)c([N+](=O)[O-])c2C)c2ccccc2n1 | n | n | x | 58
CN(C)c1cc[n+](Cc2c(Cl)cccc2Cl)cc1 | n | n | + | n
CCOc1ccc(NS(=O)(=O)c2cc(C(=O)NCCN3CCOCC3)ccc2C)cc1 | n | n | n | n
COCCN(C(=O)COC(=O)Cc1c[nH]c2ccccc12)c1c(N)n(Cc2ccccc2)c(=O)[nH]c1=O | n | n | n | n
Cc1ccc(-n2nc(C)c(=O)c(-c3ccccc3)c2NC(=O)C(C)C)cc1 | n | n | n | n
CN1CCCNc2nc3ccccc3nc21 | n | n | + | n
COc1ccc(OC)c2cc3ccccc3cc12 | n | n | + | 104
Cc1nc(C(=O)Nc2cc(Cl)ccc2Cl)nn1-c1cc(OC(C)C)c(Cl)cc1Cl | n | n | n | n
CCOC(=O)c1c(NC(=O)Cc2ccccc2)sc2c1CC(C)(C)NC2(C)C | n | n | u | n
CCN1CCc2c(sc(NC(=O)Nc3ccc(Cl)c(Cl)c3)c2C(N)=O)C1 | n | n | + | n
CCOc1ccc(NC(N)=O)cc1 | n | n | n | n
CN(C)c1ccc(C(C(=O)NCC2CCCO2)N(Cc2ccco2)C(=O)c2snc(C(N)=O)c2N)cc1 (centres undefined) | n | n | n | n
Nc1ccc2c(c1)Cc1cc([N+](=O)[O-])ccc1-2 | 37 | n | n | n
CC(C)C(C(=O)O)N1C(=O)/C(=C/C=C/c2ccco2)SC1=S (centres undefined) | n | n | n | n
CCCCN1Cc2ccccc2Oc2cc(Br)ccc2S1(=O)=O | n | n | + | n
SMILES | HNF4A DNA FP | CSN inh | Myeloid diff 2 | Granule exo inh
Cc1ccccc1NC(=O)NC1(C(=O)N2CCOCC2)CCCCC1 | n | n | n | n
CCOc1ccc(S(=O)(=O)N2CCC(C(=O)NC3CCCC3)CC2)cc1 | n | n | n | n
COc1cc(OC)cc(-c2nnc(SCC(=O)N(Cc3ccccc3)C(C)(C)C)o2)c1 | n | n | + | n
Cn1c(N/N=C/c2cc3ccccc3nc2Cl)nc2ccccc21 | 60 | n | n | n
O=c1cc(Cl)[nH]c(=O)n1CCNc1ncc(C(F)(F)F)cc1Cl | 50 | 37 | n | n
CCN(CC)C(=O)C1c2ccccc2Oc2ccccc21 | n | n | + | n
O=C(Nc1ccc(N2CCN(C(=O)c3cccs3)CC2)cc1)c1ccccc1F | n | n | + | n
Oc1ccc(C[C@@H]2CNCCN2CCc2cccc3ccccc23)cc1 | n | n | + | n
Cc1nc(SCC(=O)NC(=O)NCc2ccccc2)nc(C)c1C | n | n | n | n
N#Cc1c(NC(=O)c2ccco2)sc2c1CCC2 | n | 39 | n | n
COCCn1c(SCC(=O)c2c(N)n(C3CC3)c(=O)[nH]c2=O)nnc1-c1cccc(C)c1 | n | n | n | n
COc1ccc(CCC(=O)Nc2nc(C)c(C(=O)N(C)C)s2)cc1 | n | n | n | n
CCCCCN(C(=O)CCC(=O)OCC(=O)N(C)Cc1ccccc1C)c1c(N)n(CCCC)c(=O)[nH]c1=O | n | n | n | n
CCN1CCc2c(sc(NC(=S)NC(=O)c3ccccc3)c2C#N)C1 | n | 47.7 | n | n
Cc1ccc(S(=O)(=O)N2CCN(C(=O)c3ccccc3)CC2)cc1 | n | n | + | n
CO[C@H]1CN(C)C(=O)c2ccc(NC(=O)C3CCC3)cc2OC[C@H](C)N(CC2CCCCC2)C[C@@H]1C | n | n | n | n
